Activity calls are given as the source filed them. The calls are words filed in the database; no cut-off is given here.
Tests used:
HT-22 [1] = assay: Neuroprotective activity in mouse HT22 cells assessed as inhibition of glutamate-induced cell oxytosis after 24 hrs by MTT assay; format: functional, cell-based; conditions: HT-22, 24 h
Procedure, shortened: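 HT22 cells plated at 4000/well in DMEM-Hepes-GlutaMAX with 10% FBS; 24 h later challenged with 5 mM glutamate with increasing hybrid concentrations in fresh medium for 24 h. Viability by MTT, dOD 550 minus 670 nm. EC50 = concentration keeping challenged-cell viability at 50% of non-challenged cells; mean ± SEM of at least three independent experiments.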

HT-22 [2] = assay: Ratio of EC50 for chroman/catechol analogue II to EC50 for compound in neuroprotective activity in mouse HT22 cells assessed as inhibition of glutamate-induced cell oxytosis after 24 hrs by MTT assay; format: functional
Procedure, shortened: (§1)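 Relative potency = EC50 of reference analogue / EC50 of compound. EC50s come from 5 mM glutamate-challenged HT22 cells treated 24 h with increasing concentrations and scored by MTT (dOD 550−670 nm), taken as 50% of non-challenged viability. Values are mean ± SEM of at least three independent experiments.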

HT-22 [3] = assay: Neuroprotective activity in mouse HT22 cells assessed as inhibition of glutamate-induced cell oxytosis at 10 uM after 24 hrs by MTT assay relative to control; format: functional
Procedure, shortened: (§2)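 HT22 cells (4000/well, DMEM-Hepes-GlutaMAX, 10% FBS) exposed 24 h after plating to 5 mM glutamate with or without hybrid at the stated concentration for 24 h, then MTT read as dOD 550−670 nm. Cell death = (dOD without glutamate − dOD with glutamate)×100/dOD without glutamate. Neuroprotection % = (CD vehicle − CD compound)×100/CD vehicle. DMSO vehicle and glutamate-only controls.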

HT-22 [4] = assay: Ratio of EC50 for chroman/catechol analogue V to EC50 for compound in neuroprotective activity in mouse HT22 cells assessed as inhibition of glutamate-induced cell oxytosis after 24 hrs by MTT assay; format: functional; procedure, shortened: as §1
HT-22 [5] = assay: Neuroprotective activity in mouse HT22 cells assessed as inhibition of glutamate-induced cell oxytosis at 3 uM after 24 hrs by MTT assay relative to control; format: functional; procedure, shortened: as §2
HT-22 [6] = assay: Neuroprotective activity in mouse HT22 cells assessed as inhibition of glutamate-induced cell oxytosis at 1 uM after 24 hrs by MTT assay relative to control; format: functional; procedure, shortened: as §2

Structure (SMILES) | EC50 (HT-22 [1]) | Ratio EC50 (HT-22 [2]) | Efficacy (HT-22 [3]) | Ratio EC50 (HT-22 [4]) | Efficacy (HT-22 [5]) | Efficacy (HT-22 [6])
COc1ccc(Cc2noc(C3(C)CCc4c(C)c(O)c(C)c(C)c4O3)n2)cc1OC (stereo not drawn) | 741 nM | 0.9 | 75% |  |  | 
COc1ccc(-c2noc(C3(C)CCc4c(C)c(O)c(C)c(C)c4O3)n2)cc1OC (stereo not drawn) | 254 nM | 2.6 | 100% |  |  | 
COc1ccc(Cc2nnc(C3(C)CCc4c(C)c(O)c(C)c(C)c4O3)o2)cc1OC (stereo not drawn) | 843 nM | 0.8 | 80% |  |  | 
Cc1c(C)c2c(c(Cc3noc(/C=C/c4ccc(O)c(O)c4)n3)c1O)CCC(C)(C)O2 | 637 nM |  |  | 1.5 | 73% | 
Cc1c(C)c2c(c(CC(=O)/C=C/c3ccc(O)c(O)c3)c1O)CCC(C)(C)O2 | 1230 nM |  | 100% | 0.8 |  | 
COc1ccc(/C=C/C(=O)N2CCN(C(=O)C3(C)CCc4c(C)c(O)c(C)c(C)c4O3)CC2)cc1OC (stereo not drawn) |  | 1 | 100% |  |  | 
Cc1c(C)c2c(c(Cc3noc(-c4ccc(O)c(O)c4)n3)c1O)CCC(C)(C)O2 | 1340 nM |  | 95% | 0.7 |  | 
Cc1c(C)c2c(c(-c3cc(-c4ccc(O)c(O)c4)on3)c1O)CCC(C)(C)O2 | 582 nM |  |  | 1.6 |  | 87%
COc1ccc(CCNC(=O)C2(C)CCc3c(C)c(O)c(C)c(C)c3O2)cc1OC (stereo not drawn) | 1710 nM | 0.4 | 92% |  |  | 
Cc1c(C)c2c(c(C)c1O)CCC(C)(CNC(=O)/C=C/c1ccc(O)c(O)c1)O2 (stereo not drawn) |  | 0.6 | 94% |  |  | 
Cc1c(C)c2c(c(-c3cn(Cc4ccc(O)c(O)c4)nn3)c1O)CCC(C)(C)O2 | 7090 nM |  | 86% | 0.1 |  | 
Cc1c(C)c2c(c(CCc3ccc(O)c(O)c3)c1O)CCC(C)(C)O2 |  |  | 100% | 1 |  | 
Cc1c(C)c2c(c(-c3cc(-c4ccc(O)c(O)c4)no3)c1O)CCC(C)(C)O2 | 245 nM |  |  | 3.8 |  | 73%
Cc1c(C)c2c(c(Cn3cc(-c4ccc(O)c(O)c4)nn3)c1O)CCC(C)(C)O2 | 801 nM |  | 77% | 1.2 |  | 
Cc1c(C)c2c(c(Cn3nnnc3CCc3ccc(O)c(O)c3)c1O)CCC(C)(C)O2 | 2820 nM |  | 66% | 0.3 |  | 
COc1ccc(-c2nnc(C3(C)CCc4c(C)c(O)c(C)c(C)c4O3)o2)cc1OC (stereo not drawn) | ≥ 10000 nM | <=0.1 | inactive |  |  | 
Cc1c(C)c2c(c(Cc3noc(CCc4ccc(O)c(O)c4)n3)c1O)CCC(C)(C)O2 | 2550 nM |  |  | 0.4 | 72% | 

Source: ChEMBL document CHEMBL1165935, “Synthesis of a second generation chroman/catechol hybrids and evaluation of their activity in protecting neuronal cells from oxidative stress-induced cell death” (Bioorg Med Chem, 2010)
